Results published in ChEMBL document CHEMBL4406821, “Novel dual inhibitors targeting CDK4 and VEGFR2 synergistically suppressed cancer progression and angiogenesis” (Eur J Med Chem, 2019).
The source made the active and inactive calls. The calls are words filed in the database; no cut-off is given here.

Tests used:
[1] = n-octanol/water partition coefficient, log P of the compound by shake flask method based HPLC analysis; type: physicochemical
[2] = target: Vascular endothelial growth factor receptor 2 (Homo sapiens, UniProt P35968); test: Inhibition of recombinant human VEGFR2 (790 to end residues) using myelin ba as substrate at 1 uM incubated for 40 mins by [gamma-33P]-ATP based radiometric assay relative to control
In short: (§1)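 Kinase panel profiling at 1 μM performed by Eurofins KinaseProfiler; percent inhibition reported as mean of two independent experiments.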

HeLa = test: Antiproliferative activity against human HeLa cells assessed as reduction in cell viability measured after 72 hrs by CCK8 assay; type: functional, cell-based
In short: (§2)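 Cells were seeded at 3×10³ cells/well and exposed to a range of concentrations or vehicle for 72 h. Viability was read by CCK-8 at 450 nm, with DMSO as blank and five replicates per sample. IC50 was calculated from the dose-response.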

T47D [3] = test: Antiproliferative activity against human T47D cells assessed as reduction in cell viability measured after 72 hrs by CCK8 assay; type: functional, cell-based; in short: as §2
SiHa [4] = test: Antiproliferative activity against human SiHa cells assessed as reduction in cell viability measured after 72 hrs by CCK8 assay; type: functional, cell-based; in short: as §2
MDA-MB-231 [5] = test: Antiproliferative activity against human MDA-MB-231 cells assessed as reduction in cell viability measured after 72 hrs by CCK8 assay; type: functional, cell-based; conditions: MDA-MB-231, 72 h; in short: as §2
HUVEC [6] = test: Antiproliferative activity against HUVEC cells assessed as reduction in cell viability measured after 72 hrs by CCK8 assay; type: functional, cell-based; conditions: Homo sapiens; in short: as §2
HUVEC [7] = test: Antiangiogenic activity against HUVEC cells assessed as reduction in tube formation at 20 to 40 nM incubated for 6 hrs by light microscopy; type: functional, cell-based; conditions: Homo sapiens
In short: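 HUVECs, 4×10⁴ cells/well, were seeded on Matrigel that had been solidified at 37°C for 30 min. Cells were treated with compound or vehicle at 37°C for 6 h. Three random fields were counted and photographed under a light microscope.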

MDA-MB-231 [8] = test: Induction of apoptosis in human MDA-MB-231 cells assessed as increase in late apoptotic cells at 20 to 40 nM incubated for 48 hrs by annexin V FITC and propidium iodide staining based flow cytometry; type: functional, cell-based
In short: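 Annexin V-FITC/PI double staining with flow-cytometric readout. MDA-MB-231, T-47D, SiHa and HeLa cells were treated with graded concentrations for 48 h. MDA-MB-231 and T-47D were grown in DMEM and SiHa in 1640 medium, each with 10% FBS and 1% penicillin/streptomycin at 37°C under 5% CO2. Early- and late-stage apoptotic fractions were scored.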

[9] = AUC (0 to t) in Sprague-Dawley rat at 10 mg/kg, iv by HPLC-MS analysis; type: ADME, organism-based; conditions: in vivo
In short: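 Rats fitted with jugular vein catheters for serial blood sampling. Compound dissolved in saline with 5% (v/v) DMSO and given as a single 10 mg/kg dose iv or po after an overnight fast, n = 5 per group. Plasma isolated at once and measured by HPLC with tandem MS detection. Parameters derived by noncompartmental fitting.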

[10] = Tmax in Sprague-Dawley rat at 10 mg/kg, iv by HPLC-MS analysis; type: ADME, organism-based; conditions: in vivo
[11] = Volume of distribution in Sprague-Dawley rat at 10 mg/kg, po by HPLC-MS analysis; type: ADME, organism-based; conditions: in vivo
[12] = target: Casein kinase I isoform gamma-2 (Homo sapiens) (UniProt P78368); test: Inhibition of recombinant human CK1gamma2 (18 to end residues) at 1 uM using KRRRALS(p)VAS as substrate incubated for 40 mins in presence of [gamma-33P]-ATP by scintillation counting method relative to control; in short: as §1
[13] = target: Serine/threonine-protein kinase 10 (Homo sapiens) (UniProt O94804); test: Inhibition of recombinant human LOK (1 to 348 residues) at 1 uM using RLGRDKYKTLRQIRQ as substrate incubated for 40 mins in presence of [gamma-33P]-ATP by scintillation counting method relative to control
[14] = target: Protein kinase C zeta type (Homo sapiens) (UniProt Q05513); test: Inhibition of recombinant human PKCzeta (2 to end residues) at 1 uM using ERMRPRKRQGSVRRRV as substrate incubated for 40 mins in presence of [gamma-33P]-ATP by scintillation counting method relative to control
[15] = target: Serine/threonine-protein kinase Sgk3 (Homo sapiens) (UniProt Q96BR1); test: Inhibition of recombinant human SGK3 (119 to end residues) at 1 uM using GRPRTSSFAEGKK as substrate incubated for 40 mins in presence of [gamma-33P]-ATP by scintillation counting method relative to control
[16] = target: SRSF protein kinase 1 (Homo sapiens) (UniProt Q96SB4); test: Inhibition of recombinant human SRPK1 (2 to end residues) at 1 uM using RSRSRSRSRSRSRSR as substrate incubated for 40 mins in presence of [gamma-33P]-ATP by scintillation counting method relative to control
[17] = target: Phosphatidylinositol 4,5-bisphosphate 3-kinase catalytic subunit gamma isoform (Homo sapiens) (UniProt P48736); test: Inhibition of recombinant human full length PI3K p120gamma at 1 uM using phosphatidylinositol-4, 5-bisphosphate as substrate incubated for 40 mins in presence of [gamma-33P]-ATP by scintillation counting method relative to control
HUVEC [18] = test: Antiproliferative activity against HUVEC cells assessed as reduction in cell viability at 20 to 40 nM by CCK8 assay; type: functional, cell-based; conditions: Homo sapiens, TDE = time-dependent effect
In short: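 HUVECs, 3×10³ cells/well, kept in 1640 medium with 10% FBS at 37°C and 5% CO₂. Cells were treated at 20 or 40 nM or vehicle, and viability was read by CCK-8 (absorbance 450 nm) at 0, 12, 24, 36, 48, 60 and 72 h. Five replicates per sample.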

T47D [19] = test: Induction of apoptosis in human T47D cells assessed as decrease in Bcl2 expression at 20 to 40 nM incubated for 48 hrs by Western blot analysis; type: functional, cell-based
In short: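 Cancer cells were exposed to graded concentrations for 48 h, washed three times in PBS and lysed in RIPA buffer. Immunoblots were probed with anti-Rb, anti-phospho-Rb, anti-Ki67 and anti-Bcl-2, each at 1:1000. β-actin served as loading control.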

[20] = Toxicity in BALB/c mouse assessed as effect on blood parameter by measuring monocytes content at 40 mg/kg, po administered once two days for 4 times by hematology analyzer; conditions: in vivo
SiHa [21] = test: Antiangiogenic activity against human SiHa cells xenografted in NOD/SCID BALB/c mouse assessed as reduction in CD31 expression at 40 mg/kg, po measured after 21 days by hematoxylin and eosin staining based immunohistochemistry; type: functional, organism-based
In short: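 Female NOD/SCID Balb/c mice, 6–8 weeks old, received 2×10^6 SiHa cells subcutaneously in the right flank. Once tumors reached 100 mm³, mice were randomized, 5 per group, and gavaged once daily for 21 days. Formalin-fixed, paraffin-embedded tumor sections were stained with Ki67 or CD31 antibody (1:100, 4 °C overnight), then biotin secondary and ABC-peroxidase/DAB, with hematoxylin counterstain.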

Sequence of Vascular endothelial growth factor receptor 2 (P35968 whole entry): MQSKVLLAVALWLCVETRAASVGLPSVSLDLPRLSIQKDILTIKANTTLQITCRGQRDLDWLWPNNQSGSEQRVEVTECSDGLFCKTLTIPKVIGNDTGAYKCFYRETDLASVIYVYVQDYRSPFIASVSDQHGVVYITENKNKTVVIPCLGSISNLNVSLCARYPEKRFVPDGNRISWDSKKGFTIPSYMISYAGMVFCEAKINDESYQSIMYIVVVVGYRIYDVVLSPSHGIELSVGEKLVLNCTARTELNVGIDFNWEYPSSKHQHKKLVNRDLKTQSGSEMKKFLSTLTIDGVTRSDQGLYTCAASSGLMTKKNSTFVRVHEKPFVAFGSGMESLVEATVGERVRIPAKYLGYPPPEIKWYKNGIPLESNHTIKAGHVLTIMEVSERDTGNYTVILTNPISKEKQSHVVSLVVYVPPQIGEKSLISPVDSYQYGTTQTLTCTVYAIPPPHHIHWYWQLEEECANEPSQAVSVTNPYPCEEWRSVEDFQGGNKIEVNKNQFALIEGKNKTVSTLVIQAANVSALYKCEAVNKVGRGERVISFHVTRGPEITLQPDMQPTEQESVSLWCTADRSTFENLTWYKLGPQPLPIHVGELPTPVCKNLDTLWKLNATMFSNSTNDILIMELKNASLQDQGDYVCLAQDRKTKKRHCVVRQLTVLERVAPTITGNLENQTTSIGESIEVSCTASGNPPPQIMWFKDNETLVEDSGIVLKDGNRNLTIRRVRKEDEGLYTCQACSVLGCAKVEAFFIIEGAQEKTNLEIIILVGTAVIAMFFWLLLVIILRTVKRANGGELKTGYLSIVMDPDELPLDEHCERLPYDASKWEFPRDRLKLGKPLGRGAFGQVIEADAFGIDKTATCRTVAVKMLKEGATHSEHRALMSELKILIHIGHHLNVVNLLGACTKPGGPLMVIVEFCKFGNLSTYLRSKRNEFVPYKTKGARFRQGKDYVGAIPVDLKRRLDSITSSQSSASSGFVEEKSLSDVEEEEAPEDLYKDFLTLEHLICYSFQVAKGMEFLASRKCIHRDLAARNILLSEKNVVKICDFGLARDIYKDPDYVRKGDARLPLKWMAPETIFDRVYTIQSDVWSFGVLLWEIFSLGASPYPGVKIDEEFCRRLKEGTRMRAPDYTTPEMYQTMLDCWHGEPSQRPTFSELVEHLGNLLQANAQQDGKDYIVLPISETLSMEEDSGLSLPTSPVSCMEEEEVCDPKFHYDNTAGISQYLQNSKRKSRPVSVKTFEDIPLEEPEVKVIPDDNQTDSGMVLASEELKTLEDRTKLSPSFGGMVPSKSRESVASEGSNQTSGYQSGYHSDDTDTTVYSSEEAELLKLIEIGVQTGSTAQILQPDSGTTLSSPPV
Sequence of Casein kinase I isoform gamma-2 (Homo sapiens) (P78368 whole entry, looked up, the tested form may be a part, canonical isoform): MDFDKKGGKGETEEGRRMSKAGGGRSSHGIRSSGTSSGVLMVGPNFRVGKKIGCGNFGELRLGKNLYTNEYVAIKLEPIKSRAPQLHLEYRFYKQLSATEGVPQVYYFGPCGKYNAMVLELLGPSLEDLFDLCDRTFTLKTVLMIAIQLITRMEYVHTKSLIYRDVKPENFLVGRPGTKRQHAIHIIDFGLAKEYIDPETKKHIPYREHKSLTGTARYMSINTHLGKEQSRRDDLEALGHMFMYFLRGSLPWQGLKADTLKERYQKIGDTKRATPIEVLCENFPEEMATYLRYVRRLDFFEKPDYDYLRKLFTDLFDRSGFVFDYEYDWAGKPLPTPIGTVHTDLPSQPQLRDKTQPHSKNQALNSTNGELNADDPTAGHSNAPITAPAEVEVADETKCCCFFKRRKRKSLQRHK
Sequence of Protein kinase C zeta type (Homo sapiens) (Q05513 whole entry): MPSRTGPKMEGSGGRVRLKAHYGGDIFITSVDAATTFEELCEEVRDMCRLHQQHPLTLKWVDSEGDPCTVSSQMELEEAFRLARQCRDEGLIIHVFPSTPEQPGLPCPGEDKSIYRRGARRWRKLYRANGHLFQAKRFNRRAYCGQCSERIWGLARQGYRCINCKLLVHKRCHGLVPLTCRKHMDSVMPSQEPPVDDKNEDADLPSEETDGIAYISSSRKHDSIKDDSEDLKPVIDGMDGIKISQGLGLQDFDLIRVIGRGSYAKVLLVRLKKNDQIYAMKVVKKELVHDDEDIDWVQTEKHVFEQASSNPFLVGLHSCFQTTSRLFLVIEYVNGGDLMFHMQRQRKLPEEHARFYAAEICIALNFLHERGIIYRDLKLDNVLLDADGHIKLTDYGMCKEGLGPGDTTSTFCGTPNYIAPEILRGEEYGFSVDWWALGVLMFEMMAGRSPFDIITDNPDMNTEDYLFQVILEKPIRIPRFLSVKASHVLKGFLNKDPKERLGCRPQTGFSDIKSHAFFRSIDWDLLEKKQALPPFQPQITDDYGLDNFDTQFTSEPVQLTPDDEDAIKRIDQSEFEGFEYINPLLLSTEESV
Sequence of Phosphatidylinositol 4,5-bisphosphate 3-kinase catalytic subunit gamma isoform (Homo sapiens) (P48736 whole entry, looked up, canonical isoform): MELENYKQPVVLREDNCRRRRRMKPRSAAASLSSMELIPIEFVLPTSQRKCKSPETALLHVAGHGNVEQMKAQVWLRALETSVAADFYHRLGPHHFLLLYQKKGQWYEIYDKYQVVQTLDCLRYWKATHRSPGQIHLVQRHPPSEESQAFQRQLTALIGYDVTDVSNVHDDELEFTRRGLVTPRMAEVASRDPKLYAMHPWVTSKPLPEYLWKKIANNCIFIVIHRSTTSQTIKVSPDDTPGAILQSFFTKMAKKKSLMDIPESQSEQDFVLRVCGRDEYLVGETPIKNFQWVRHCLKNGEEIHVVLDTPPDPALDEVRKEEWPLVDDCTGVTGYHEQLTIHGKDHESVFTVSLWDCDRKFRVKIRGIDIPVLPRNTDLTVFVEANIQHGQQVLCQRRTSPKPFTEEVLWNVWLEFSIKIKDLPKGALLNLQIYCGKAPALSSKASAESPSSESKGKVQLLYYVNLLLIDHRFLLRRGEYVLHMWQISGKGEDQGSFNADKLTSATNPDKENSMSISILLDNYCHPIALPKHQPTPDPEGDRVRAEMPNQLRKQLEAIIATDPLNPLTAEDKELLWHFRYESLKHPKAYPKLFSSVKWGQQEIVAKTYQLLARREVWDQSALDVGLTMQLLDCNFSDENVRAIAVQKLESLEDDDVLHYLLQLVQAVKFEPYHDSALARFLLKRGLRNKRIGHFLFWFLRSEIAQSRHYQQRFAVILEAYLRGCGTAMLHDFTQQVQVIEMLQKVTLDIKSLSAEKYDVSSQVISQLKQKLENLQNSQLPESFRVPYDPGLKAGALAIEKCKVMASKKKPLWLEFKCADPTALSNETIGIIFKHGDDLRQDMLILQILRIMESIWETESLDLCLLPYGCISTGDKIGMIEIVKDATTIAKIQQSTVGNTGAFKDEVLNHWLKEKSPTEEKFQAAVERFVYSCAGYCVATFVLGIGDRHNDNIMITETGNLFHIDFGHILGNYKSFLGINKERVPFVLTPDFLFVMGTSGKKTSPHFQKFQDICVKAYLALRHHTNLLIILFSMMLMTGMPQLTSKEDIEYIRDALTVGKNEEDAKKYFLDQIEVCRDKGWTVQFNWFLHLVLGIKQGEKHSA
Sequence of Serine/threonine-protein kinase 10 (Homo sapiens) (O94804 whole entry, looked up, the tested form may be a part): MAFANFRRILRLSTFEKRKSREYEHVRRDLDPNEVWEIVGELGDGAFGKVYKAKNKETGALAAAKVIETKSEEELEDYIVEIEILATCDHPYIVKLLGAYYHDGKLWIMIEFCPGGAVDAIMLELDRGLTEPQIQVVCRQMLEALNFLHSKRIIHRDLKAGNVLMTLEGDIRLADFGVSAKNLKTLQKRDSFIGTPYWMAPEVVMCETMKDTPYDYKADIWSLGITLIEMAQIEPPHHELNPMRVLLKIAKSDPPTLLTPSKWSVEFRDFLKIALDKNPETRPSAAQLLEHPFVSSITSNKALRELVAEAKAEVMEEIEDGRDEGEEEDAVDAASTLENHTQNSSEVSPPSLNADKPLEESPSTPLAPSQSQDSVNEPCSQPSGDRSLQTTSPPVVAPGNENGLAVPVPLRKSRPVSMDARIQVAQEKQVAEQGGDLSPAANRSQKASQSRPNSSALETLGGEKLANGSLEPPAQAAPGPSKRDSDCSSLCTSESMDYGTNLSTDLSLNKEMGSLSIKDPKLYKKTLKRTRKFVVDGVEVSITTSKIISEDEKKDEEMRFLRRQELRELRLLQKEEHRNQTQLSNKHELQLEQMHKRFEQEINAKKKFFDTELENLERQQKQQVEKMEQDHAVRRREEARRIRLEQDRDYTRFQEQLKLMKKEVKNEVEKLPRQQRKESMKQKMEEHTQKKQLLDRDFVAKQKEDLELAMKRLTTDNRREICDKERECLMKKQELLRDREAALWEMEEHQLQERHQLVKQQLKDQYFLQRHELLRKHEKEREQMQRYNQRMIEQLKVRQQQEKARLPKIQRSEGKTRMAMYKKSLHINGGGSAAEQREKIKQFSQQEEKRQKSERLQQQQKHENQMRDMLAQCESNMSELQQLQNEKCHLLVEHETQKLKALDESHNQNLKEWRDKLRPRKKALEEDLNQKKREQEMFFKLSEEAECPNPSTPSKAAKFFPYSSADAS
Sequence of SRSF protein kinase 1 (Homo sapiens) (Q96SB4 whole entry, canonical isoform): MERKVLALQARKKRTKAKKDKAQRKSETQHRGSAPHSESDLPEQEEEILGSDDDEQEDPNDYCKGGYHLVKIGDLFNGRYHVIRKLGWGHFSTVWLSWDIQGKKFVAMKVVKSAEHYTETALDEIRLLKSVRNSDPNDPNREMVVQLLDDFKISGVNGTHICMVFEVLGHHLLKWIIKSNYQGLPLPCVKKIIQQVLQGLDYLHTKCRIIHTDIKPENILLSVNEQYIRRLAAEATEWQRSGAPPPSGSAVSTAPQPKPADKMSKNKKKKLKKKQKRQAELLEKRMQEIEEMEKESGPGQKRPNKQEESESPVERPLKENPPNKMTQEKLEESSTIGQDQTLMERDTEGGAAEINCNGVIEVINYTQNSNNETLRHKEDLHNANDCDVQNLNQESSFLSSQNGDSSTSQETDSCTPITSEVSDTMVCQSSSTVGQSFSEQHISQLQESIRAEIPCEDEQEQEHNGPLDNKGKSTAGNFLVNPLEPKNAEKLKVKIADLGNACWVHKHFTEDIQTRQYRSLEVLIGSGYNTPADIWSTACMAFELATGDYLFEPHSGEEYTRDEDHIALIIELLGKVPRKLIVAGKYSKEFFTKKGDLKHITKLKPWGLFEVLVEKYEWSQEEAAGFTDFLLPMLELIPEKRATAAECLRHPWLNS

For Cc1ccc(NC(=O)C2(C(=O)Nc3ccc(Nc4ncc(F)c(-c5cc(F)c6nc(C)n(C(C)C)c6c5)n4)cc3)CC2)cc1, the logP [1] was 2.53, the inhibition [2] was 95% and the IC50 (HeLa) was 0.0715 to 0.072 µM. It also gave an IC50 (T47D [3]) of 0.016 to 0.0164 µM, an IC50 (SiHa [4]) of 0.05 µM and an IC50 (MDA-MB-231 [5]) of 0.038 µM. The IC50 (HUVEC [6]) was 0.036 µM, the inhibition (HUVEC [7]) was “Active” and the Activity (MDA-MB-231 [8]) was “Active”. For the same molecule, the AUC(0-t) [9] was 10 µg·h/mL, the Tmax [10] was 5 min and the Vd [11] was 6 L/kg. For the same molecule, the inhibition [12] was 49%, the inhibition [13] was 93% and the inhibition [14] was 4%. The inhibition [15] was 11%, the inhibition [16] was 21% and the inhibition [17] was 14%. For the same molecule, the inhibition (HUVEC [18]) was “Tde”, the Activity (T47D [19]) was “Active” and the Activity [20] was “Non-Toxic”.

Molecule COc1cc2nccc(Oc3ccc(NC(=O)C4(C(=O)Nc5ccc(F)cc5)CC4)cc3)c2cc1OC [CABOZANTINIB] has an inhibition [2] of 101%, an IC50 (HeLa) of over 10 µM and an IC50 (T47D [3]) of 4.79 µM. For the same molecule, the IC50 (SiHa [4]) was 7.94 µM, the IC50 (MDA-MB-231 [5]) was 5.08 µM and the IC50 (HUVEC [6]) was 7.67 µM. For the same molecule, the inhibition (HUVEC [7]) was “Active” and the inhibition (SiHa [21]) was “Active”.
